Activity calls are given as the source filed them. The calls are words filed in the database; no cut-off is given here.
Key:
Type in all cases: functional, organism-based
Saccharomyces cerevisiae [1] = experiment: Growth inhibition of Saccharomyces cerevisiae harboring FET3 deletion mutant at 400 uM measured for 11 hrs by HOP assay
Method in brief: (§1)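 Pooled homozygous (HOP) or heterozygous (HIP) deletion collections were profiled at 400 µM in two independent experiments, with strain sensitivity read from barcode abundance. Hits were retested as individual log-phase strains in YPD with serial compound dilutions, start OD600 0.01 and 2% DMSO. OD600 was read at 11 h and fitted by logistic regression against HO/YDL227C as wild-type reference.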

Saccharomyces cerevisiae [2] = experiment: Growth inhibition of wild type Saccharomyces cerevisiae BY4743 at 100 uM measured for 15 hrs in presence of Fe2+
Saccharomyces cerevisiae [3] = experiment: Growth inhibition of Saccharomyces cerevisiae harboring GEF1 deletion mutant at 400 uM measured for 11 hrs by HOP assay; method in brief: as §1
Saccharomyces cerevisiae [4] = experiment: Growth inhibition of Saccharomyces cerevisiae harboring PIB2 deletion mutant at 400 uM measured for 11 hrs by HIP assay; method in brief: as §1
Saccharomyces cerevisiae [5] = experiment: Growth inhibition of wild type Saccharomyces cerevisiae BY4743 at 500 uM measured for 15 hrs in presence of Fe2+
Saccharomyces cerevisiae [6] = experiment: Growth inhibition of Saccharomyces cerevisiae harboring GRX6 deletion mutant at 400 uM measured for 11 hrs by HOP assay; method in brief: as §1
Saccharomyces cerevisiae [7] = experiment: Growth inhibition of Saccharomyces cerevisiae harboring FTR1 deletion mutant at 400 uM measured for 11 hrs by HOP assay; method in brief: as §1
Saccharomyces cerevisiae [8] = experiment: Growth inhibition of Saccharomyces cerevisiae harboring CCC2 deletion mutant at 400 uM measured for 11 hrs by HOP assay; method in brief: as §1

| SMILES | growth inhibition (GI) (Saccharomyces cerevisiae [1]) | growth inhibition (GI) (Saccharomyces cerevisiae [2]) | growth inhibition (GI) (Saccharomyces cerevisiae [3]) | growth inhibition (GI) (Saccharomyces cerevisiae [4]) | growth inhibition (GI) (Saccharomyces cerevisiae [5]) | growth inhibition (GI) (Saccharomyces cerevisiae [6]) | growth inhibition (GI) (Saccharomyces cerevisiae [7]) | growth inhibition (GI) (Saccharomyces cerevisiae [8]) |
| --- | --- | --- | --- | --- | --- | --- | --- | --- |
| O=C(O)c1ccc(-n2nc(-c3ccccc3O)nc2-c2ccccc2O)cc1 | Active | inactive | inactive | – | – | – | – | – |
| Cc1cc2c(C(C)C)c(O)c(O)c(C=O)c2c(O)c1-c1c(C)cc2c(C(C)C)c(O)c(O)c(C=O)c2c1O | Active | – | Active | inactive | inactive | Active | Active | Active |

Reference: ChEMBL document CHEMBL4196102, “Yeast Chemogenomic Profiling Reveals Iron Chelation To Be the Principle Cell Inhibitory Mode of Action of Gossypol” (J Med Chem, 2018)
